Only some compounds are listed: those with a hit (about 0.79% of all), similar ones and a draw of the others.
bIAP inhibitor: blocks bovine intestinal alkaline phosphatase activity | 190,000 tested, under 10 active | purified bovine IAP, CDP-star luminescence, 30 min | inhibition, % at 20 µM;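 active = over 50% inhibition of intestinal alkaline phosphatase at 20 µM in the single-dose screen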
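System: purified bovine intestinal alkaline phosphatase (IAP) enzyme; Input: IAP diluted 1/65,000,000 in the well; Measured by: CDP-star luminescence signal; Compound dosing: 20 µM single dose; Incubation: 30 min reaction at room temperature.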
mIAP activ: mouse IAP activation; activation factor at 10 µM; hit rate 0.24% among 330,000; muIAP, CDP-Star luminescence, 30 min; stronger effect = higher value; 1 = vehicle-only enzyme signal, 0 = enzyme-free wells; AID 2805;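 active = activation factor of at least 2 at 20 µM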
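Assay system: mouse IAP enzyme; Reagent: CDP-Star chemiluminescent phosphatase substrate; Compound: DMSO-dissolved test compounds; Incubation: 30 min, room temperature; Technique: luminescence from enzymatic CDP-Star hydrolysis; Controls: DMSO-only wells and no-enzyme negative control.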
mIAP block: blocks mouse intestinal alkaline phosphatase. purified mouse IAP, CDP-Star luminescence, 30 min. inhibition, % at 10 µM. hit rate 0.2% among 330,000. AID 2806;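 active = inhibition of at least 40% at 10 µM in the primary screen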;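 also: plate controls were DMSO with enzyme for no effect and no enzyme wells for full effect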
bIAP activator: intestinal alkaline phosphatase (bovine) activation. purified bovine IAP, CDP-star luminescence, 30 min; stronger effect = higher value; fold of DMSO-control signal, blank-subtracted. AID 1016. activation factor at 20 µM. hit rate 0.17% among 200,000;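 active = activation factor of 2 or more at 20 µM, a signal rise over negative controls twice the positive control's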
hIAP block: blocks human intestinal alkaline phosphatase; inhibition, % at 10 µM; P09923; hit rate 0.12% among 330,000; purified IAP, CDP-Star luminescence, 30 min; AID 2544;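 active = inhibition reaching a set limit with compound at 10 µM in the primary screen, cut at about 35% in these data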;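 also: plate controls were DMSO wells with enzyme for no effect and no-enzyme buffer wells for full effect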
Target sequence (P09923 whole entry, looked up): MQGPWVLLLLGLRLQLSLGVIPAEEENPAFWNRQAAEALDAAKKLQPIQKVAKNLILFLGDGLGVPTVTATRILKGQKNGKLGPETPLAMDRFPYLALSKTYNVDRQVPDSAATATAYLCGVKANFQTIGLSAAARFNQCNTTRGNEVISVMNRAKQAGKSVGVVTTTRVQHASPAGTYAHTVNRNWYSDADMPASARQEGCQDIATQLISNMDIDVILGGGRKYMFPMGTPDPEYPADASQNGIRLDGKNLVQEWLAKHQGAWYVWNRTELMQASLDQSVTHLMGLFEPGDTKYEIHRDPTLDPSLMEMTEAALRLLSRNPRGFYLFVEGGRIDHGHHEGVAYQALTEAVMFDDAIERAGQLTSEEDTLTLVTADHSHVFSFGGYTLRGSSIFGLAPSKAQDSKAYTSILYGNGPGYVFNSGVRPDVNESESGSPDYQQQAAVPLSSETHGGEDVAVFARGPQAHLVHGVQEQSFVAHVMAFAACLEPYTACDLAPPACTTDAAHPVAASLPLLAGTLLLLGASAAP
hIAP activ: human IAP activation; activation factor at 10 µM; purified human IAP, CDP-Star luminescence, 30 min; stronger effect = higher value; 1 = vehicle-only enzyme, 0 = enzyme-free background; hit rate 0.16% among 330,000; P09923;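 active = activation factor of the enzyme at least 2-fold when tested at 20 µM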
* = called active by the depositor; i = inactive; . = no result shown.

SMILES	bIAP inhibitor	mIAP activ	mIAP block	bIAP activator	hIAP block	hIAP activ
COCC(C)OC(=O)c1c(N)n(CC(C)C)c2nc3ccccc3nc12 (stereo not given)	-3	1.1	-12	1	3	0.97
Cn1cc(NC(=O)Nc2ccc(C(F)(F)F)cc2)c(C(F)(F)F)n1	.	2.9*	-190	.	-15	1.2
CCOC(=O)c1ccc(NC(=O)NC2CC3CCC(C2)N3Cc2nnnn2Cc2ccco2)cc1 (stereo not given)	-27	2.2*	-124	1.3	-53	1.5
Cc1cc(Cl)cc(C)c1OCCCCn1ccnc1	-9	1	-3	1.1	5	0.95
O=C(Nc1ccccc1)Nc1cccc(Cl)c1Cl	13	2.9*	-192	0.9	-3	1
Cc1ccc(OCc2nnc(SC(C)C(=O)O)n2-c2ccccc2)cc1 (stereo not given)	.	1.2	-20	.	-7	1.1
COc1ccc(/C=N/Nc2cc(=O)n(C)c(=O)n2C)cc1OC	-96	1	-2	2*	-18	1.2
COc1ccc(N2CCN(C(=O)CCNC(=O)Cn3ccc4ccccc4c3=O)CC2)cc1	0	0.96	4	1	-7	1.1
Cc1ccc(NC(=S)NC2CC3CCCC(C2)N3Cc2cccs2)cc1 (stereo not given)	-95	4.2*	-318	2*	-34	1.3
CC(C)C1Cc2c(C#N)c(N)sc(=S)c2CO1 (stereo not given)	37	0.6	40*	0.6	-10	1.1
O=C(NCC1CCN(Cc2cccc(Cl)c2)CC1)Nc1ccc(Cl)cc1	.	3.1*	-210	.	-42	1.4
COc1ccc(CN(C(=O)c2ccco2)c2ccc(C)c(C)c2)cc1	10	0.99	1	0.9	-6	1.1
Nc1ncc2c(n1)-c1ccccc1CC2	-3	1.1	-7	1	2	0.98
COC(=O)c1ccc(C2=NOC(C)(c3nnc(Cc4ccccc4)o3)C2)cc1 (stereo not given)	.	1	-3	.	-11	1.1
COc1ccc(Cl)cc1NC(=S)NCCSc1ccc(C)cc1	21	2.6*	-160	0.8	-28	1.3
O=C(Nc1ccc(S(=O)(=O)N2CCCCC2)cc1)c1ccccc1Cl	19	1	-1	0.8	14	0.86
O=C(Nc1nccs1)C(c1ccccc1)N1CCCCC1 (stereo not given)	1	1	-5	1	0	1
O=C1/C(=C/c2ccc(N3CCOCC3)o2)SC(=Nc2ccccc2)N1CCc1c[nH]c2ccccc12	40	0.88	12	0.6	43*	0.57
Cc1nc2c3ccccc3nc(NNC(=O)CCC(=O)NC3CCCC3)n2n1	-51	0.77	23	1.5	6	0.94
CC(C)N=c1cc2n(-c3ccc(Cl)cc3)c3ccccc3nc-2cc1Nc1ccc(Cl)cc1	.	0.65	35	.	39*	0.61
COc1ccc(CCC(C)NCC(C)c2ccccc2)cc1 (stereo not given)	.	1.1	-8	.	-4	1
FC(F)Sc1ccc(NC(=S)NCc2ccccc2)cc1	8	2.1*	-106	0.9	0	1
COc1cc2cc(C(=O)N(C)C3CCS(=O)(=O)C3)[nH]c2cc1OC (stereo not given)	.	1	-4	.	-4	1
N#CC1=C(S)N(c2ccccc2)C(c2ccc(-c3cc(Cl)ccc3Cl)o2)NC1=O (stereo not given)	-101	0.83	16	2*	5	0.95
CCOC(=O)N1CCN(S(=O)(=O)c2ccc3c4c(cccc24)C(=O)N3)CC1	.	0.99	1	.	-21	1.2
SMILES	bIAP inhibitor	mIAP activ	mIAP block	bIAP activator	hIAP block	hIAP activ
COC(=O)c1sc(S(=O)(=O)N2CCN(c3ccccc3F)CC2)c(C(=O)OC)c1C	.	0.96	4	.	15	0.85
NC1=NC2(CCCCC2)n2c(nc3ccccc32)N1	-117	1	-4	2.2*	1	0.99
FC(F)(F)c1cccc(NC(=S)NC2CCCC2)c1	1	2.6*	-161	1	-7	1.1
CC(NC(=O)NC1CCCCC1)C(c1cccs1)N1CCN(Cc2ccccc2)CC1 (stereo not given)	-240	1.6	-63	3.4*	11	0.89
CC(=C\c1ccccc1)/C=C1/SC(=S)N(C(C(=O)O)C(C)C)C1=O (stereo not given)	7	.	.	0.9	.	.
COc1cccc2c1NC(C(=O)O)C1CC=CC21 (stereo not given)	12	0.43	57*	0.9	-7	1.1
CCn1nc(C)c(/C=N/NC(=O)c2ccc3c(c2)c(C)c(C)n3Cc2ccccc2)c1C	i	4.3*	-326	7*	16	0.84

Source: PubChem BioAssay (Sanford-Burnham Center for Chemical Genomics)
